Measured values: ChEMBL document CHEMBL1131423, “N-(2-Benzoylphenyl)-L-tyrosine PPARgamma agonists. 2. Structure-activity relationship and optimization of the phenyl alkyl ether moiety” (J Med Chem, 1998)
Values after ≈ are worked out from the molar mass of the structure shown. Active and inactive are the calls of the source. No cut-off for these calls is given here.

What was measured:
[1] = molecular target: T1, Peroxisome proliferator-activated receptor gamma (Homo sapiens) (UniProt P37231); experiment: Inhibition of Peroxisome proliferator activated receptor gamma
T1 sequence (whole entry): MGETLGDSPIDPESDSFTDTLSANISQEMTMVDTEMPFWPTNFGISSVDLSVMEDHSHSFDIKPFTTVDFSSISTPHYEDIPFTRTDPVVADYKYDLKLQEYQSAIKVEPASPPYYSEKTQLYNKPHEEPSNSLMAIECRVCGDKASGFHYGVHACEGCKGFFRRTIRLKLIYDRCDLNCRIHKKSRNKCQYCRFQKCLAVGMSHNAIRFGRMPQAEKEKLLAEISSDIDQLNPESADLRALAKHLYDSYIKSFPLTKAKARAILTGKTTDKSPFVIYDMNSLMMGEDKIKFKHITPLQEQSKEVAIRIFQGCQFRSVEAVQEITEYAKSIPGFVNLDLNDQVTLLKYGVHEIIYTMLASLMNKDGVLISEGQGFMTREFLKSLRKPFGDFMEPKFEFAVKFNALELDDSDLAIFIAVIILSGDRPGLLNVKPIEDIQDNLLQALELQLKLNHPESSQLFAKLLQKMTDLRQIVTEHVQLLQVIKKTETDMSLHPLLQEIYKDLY
Procedure, shortened: (§1)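 Competitive radioligand binding to PPARγ with [3H]BRL 49653 as the radioligand. […] It is converted to an apparent Ki by Ki = IC50/(1 + [L]/Kd), and results are given as pKi.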

[2] = molecular target: T2, Peroxisome proliferator-activated receptor gamma (Homo sapiens, UniProt P37231); experiment: Inhibition by 50% of in vitro binding to Peroxisome proliferator activated receptor gamma
T2 sequence (P37231 whole entry): T1 sequence (whole entry)

[3] = molecular target: T3, Peroxisome proliferator-activated receptor alpha (Homo sapiens) (UniProt Q07869); experiment: Compound was tested in vitro for inhibiting the 50% binding of Peroxisome proliferator activated receptor alpha; IA = 'inactive'
T3 sequence (whole entry): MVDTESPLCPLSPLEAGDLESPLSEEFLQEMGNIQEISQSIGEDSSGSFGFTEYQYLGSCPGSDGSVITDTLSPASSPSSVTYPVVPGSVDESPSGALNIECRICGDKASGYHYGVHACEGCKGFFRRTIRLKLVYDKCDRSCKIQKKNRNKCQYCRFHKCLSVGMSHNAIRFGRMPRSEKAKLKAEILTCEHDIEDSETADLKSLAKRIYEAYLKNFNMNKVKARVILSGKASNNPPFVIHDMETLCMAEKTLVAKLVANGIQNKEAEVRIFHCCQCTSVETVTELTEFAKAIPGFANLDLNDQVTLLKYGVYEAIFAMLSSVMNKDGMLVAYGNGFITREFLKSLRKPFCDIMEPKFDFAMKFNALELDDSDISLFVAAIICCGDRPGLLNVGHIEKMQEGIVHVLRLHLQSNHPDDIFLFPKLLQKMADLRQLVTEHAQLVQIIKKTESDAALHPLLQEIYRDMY

[4] = molecular target: T4, Peroxisome proliferator-activated receptor alpha (Homo sapiens, UniProt Q07869); experiment: In vitro transactivation of Peroxisome proliferator activated receptor alpha.; format: functional
T4 sequence (Q07869 whole entry): T3 sequence (whole entry)

[5] = molecular target: T4, Peroxisome proliferator-activated receptor alpha; experiment: Tested in vitro for inhibiting the 50% binding of Peroxisome proliferator activated receptor alpha
[6] = The solubility determined by equilibrating an excess of solid material in 500 microL of pH 7.4 phosphate buffer; format: ADME; conditions: read-out: S
Procedure, shortened: (§2)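 Samples are filtered (0.22 µm) and diluted in water/acetonitrile 60:40. The dissolved concentration is measured by reversed-phase HPLC on a phenyl column with 0.05% TFA water/acetonitrile (60:40), 1 mL/min, and UV detection at each compound's maximum. Results are in mg/mL.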

[7] = The solubility determined by equilibrating an excess of solid material in 500 microL of simulated gastric fluid; format: ADME; conditions: read-out: S; procedure, shortened: as §2
[8] = molecular target: T1, Peroxisome proliferator-activated receptor gamma (Homo sapiens); experiment: Compound was tested in vitro for inhibiting the 50% binding of Peroxisome proliferator activated receptor gamma; IA = Inactive; procedure, shortened: as §1
[9] = molecular target: Peroxisome proliferator-activated receptor gamma (Homo sapiens) (UniProt P37231); experiment: Compound was tested in vitro for inhibiting the 50% binding of Peroxisome proliferator activated receptor gamma; IA = Inactive

Log Ki [1]	EC50 [4] [nM]	Ki [5] [nM]	SMILES	further results
inactive	–	–	Cc1cc(C)c(C)c(COc2ccc(C[C@H](Nc3ccccc3C(=O)c3ccccc3)C(=O)O)cc2)c1C	–
–	> 10000	138	Cn1cc(-c2ccccc2)nc1CCOc1ccc(C[C@H](Nc2ccccc2C(=O)c2ccccc2)C(=O)O)cc1	solubility thermodynamic [6]: 4 µg/mL (≈ 7.33 µM); solubility thermodynamic [7]: < 1 µg/mL
–	> 10000	> 3020	Cc1nc(-c2ccccc2)nn1CCOc1ccc(C[C@H](Nc2ccccc2C(=O)c2ccccc2)C(=O)O)cc1	solubility thermodynamic [6]: 4 µg/mL (≈ 7.32 µM); solubility thermodynamic [7]: 1 µg/mL (≈ 1.83 µM)
–	> 10000	> 3020	Cc1sc(N(C)C)nc1CCOc1ccc(C[C@H](Nc2ccccc2C(=O)c2ccccc2)C(=O)O)cc1	–
–	> 10000	> 3020	Cc1sc(-c2ccncc2)nc1CCOc1ccc(C[C@H](Nc2ccccc2C(=O)c2ccccc2)C(=O)O)cc1	–
–	> 10000	> 3020	Cc1oc(-c2ccncc2)nc1CCOc1ccc(C[C@H](Nc2ccccc2C(=O)c2ccccc2)C(=O)O)cc1	solubility thermodynamic [6]: 846 µg/mL (≈ 1540 µM); solubility thermodynamic [7]: 5 µg/mL (≈ 9.13 µM)
inactive	–	–	COc1ccc(COc2ccc(C[C@H](Nc3ccccc3C(=O)c3ccccc3)C(=O)O)cc2)nc1OC	–
–	6460	> 3020	Cc1sc(N2CCN(C)CC2)nc1CCOc1ccc(C[C@H](Nc2ccccc2C(=O)c2ccccc2)C(=O)O)cc1	solubility thermodynamic [6]: 10 µg/mL (≈ 17.1 µM); solubility thermodynamic [7]: > 6000 µg/mL
inactive	–	–	O=C(c1ccccc1)c1ccccc1N[C@@H](Cc1ccc(OCC2COC(C3CCCCC3)O2)cc1)C(=O)O (stereo partly drawn)	–
inactive	–	–	COc1ccc(COc2ccc(C[C@H](Nc3ccccc3C(=O)c3ccccc3)C(=O)O)cc2)cc1OC	–
inactive	–	–	C/C(=C\c1ccccc1)COc1ccc(C[C@H](Nc2ccccc2C(=O)c2ccccc2)C(=O)O)cc1	–
–	> 10000	> 3020	Cc1[nH]c(-c2ccccc2)nc1CCOc1ccc(C[C@H](Nc2ccccc2C(=O)c2ccccc2)C(=O)O)cc1	–
–	257	56.2	Cc1oc(-c2ccc(F)cc2)nc1CCOc1ccc(C[C@H](Nc2ccccc2C(=O)c2ccccc2)C(=O)O)cc1	–
–	> 10000	1910	Cc1sc(N2CCOCC2)nc1CCOc1ccc(C[C@H](Nc2ccccc2C(=O)c2ccccc2)C(=O)O)cc1	solubility thermodynamic [6]: 180 µg/mL (≈ 315 µM); solubility thermodynamic [7]: 4 µg/mL (≈ 7 µM)
–	> 10000	> 3020	Cc1sc(N2CCNCC2)nc1CCOc1ccc(C[C@H](Nc2ccccc2C(=O)c2ccccc2)C(=O)O)cc1	solubility thermodynamic [6]: 25 µg/mL (≈ 43.8 µM); solubility thermodynamic [7]: > 10000 µg/mL
inactive	–	–	Cc1nc(COc2ccc(C[C@H](Nc3ccccc3C(=O)c3ccccc3)C(=O)O)cc2)n2nc(Cl)ccc12	–
inactive	–	–	COc1cc(OC)c(OC)cc1COc1ccc(C[C@H](Nc2ccccc2C(=O)c2ccccc2)C(=O)O)cc1	–

Further lines, the compound ahead of its results:

SMILES	Log Ki [1]	EC50 [4] [nM]	Ki [5] [nM]	further results
COC(COc1ccc(C[C@H](Nc2ccccc2C(=O)c2ccccc2)C(=O)O)cc1)c1ccccc1 (stereo partly drawn)	–	–	–	Ki [2]: 794 nM
CC(C)c1ccc(COc2ccc(C[C@H](Nc3ccccc3C(=O)c3ccccc3)C(=O)O)cc2)cc1	–	–	–	Log Ki [3]: inactive
Cc1cc(CCOc2ccc(C[C@H](Nc3ccccc3C(=O)c3ccccc3)C(=O)O)cc2)nn1-c1ccccc1	–	> 10000	407	–
O=C(c1ccccc1)c1ccccc1N[C@@H](Cc1ccc(O)cc1)C(=O)O	inactive	–	–	–
Cc1ncsc1CCOc1ccc(C[C@H](Nc2ccccc2C(=O)c2ccccc2)C(=O)O)cc1	–	–	–	Log Ki [3]: inactive
Cc1ccc[n+]2c1=NC(C)C=2COc1ccc(C[C@H](Nc2ccccc2C(=O)c2ccccc2)C(=O)O)cc1 (stereo partly drawn)	inactive	–	–	–
COc1cc(COc2ccc(C[C@H](Nc3ccccc3C(=O)c3ccccc3)C(=O)O)cc2)cc(Br)c1OC	inactive	–	–	–
COc1ccc(COc2ccc(C[C@H](Nc3ccccc3C(=O)c3ccccc3)C(=O)O)cc2)cc1Br	inactive	–	–	–
CN(CCOc1ccc(C[C@H](Nc2ccccc2C(=O)c2ccccc2)C(=O)O)cc1)Cc1cccs1	inactive	–	–	–
COCCNc1nc(CCOc2ccc(C[C@H](Nc3ccccc3C(=O)c3ccccc3)C(=O)O)cc2)c(C)s1	–	> 10000	1860	solubility thermodynamic [6]: 210 µg/mL (≈ 375 µM); solubility thermodynamic [7]: 210 µg/mL (≈ 375 µM)
Cc1oc(N2CCCCC2)nc1CCOc1ccc(C[C@H](Nc2ccccc2C(=O)c2ccccc2)C(=O)O)cc1	–	> 10000	> 3020	–
Cc1sc(NCCCN(C)C)nc1CCOc1ccc(C[C@H](Nc2ccccc2C(=O)c2ccccc2)C(=O)O)cc1	–	> 10000	> 3020	–
Cc1ccsc1-c1nc(CCOc2ccc(C[C@H](Nc3ccccc3C(=O)c3ccccc3)C(=O)O)cc2)c(C)o1	–	2750	468	–
COc1ccc(-c2nc(CCOc3ccc(C[C@H](Nc4ccccc4C(=O)c4ccccc4)C(=O)O)cc3)c(C)o2)cc1	–	389	107	–
O=C(c1ccccc1)c1ccccc1N[C@@H](Cc1ccc(OC2CCN2C(c2ccccc2)c2ccccc2)cc1)C(=O)O (stereo partly drawn)	–	–	–	Ki [2]: 1620 nM
Cc1ccc(-c2nc(CCOc3ccc(C[C@H](Nc4ccccc4C(=O)c4ccccc4)C(=O)O)cc3)c(C)o2)s1	–	575	45.7	–
O=C(c1ccccc1)c1ccccc1N[C@@H](Cc1ccc(OCCc2ccc(Cl)cc2)cc1)C(=O)O	–	–	–	Log Ki [3]: inactive

SMILES	Log Ki [1]	EC50 [4] [nM]	Ki [5] [nM]	further results
O=C(c1ccccc1)c1ccccc1N[C@@H](Cc1ccc(OCCc2cc(Br)no2)cc1)C(=O)O	–	–	–	Log Ki [8]: inactive
O=C(c1ccccc1)c1ccccc1N[C@@H](Cc1ccc(OCCOc2ccc(Br)cc2)cc1)C(=O)O	–	–	–	Log Ki [3]: inactive
Cc1ccc2cc(COc3ccc(C[C@H](Nc4ccccc4C(=O)c4ccccc4)C(=O)O)cc3)ccc2n1	inactive	–	–	–
Cc1oc(-c2ccccc2)nc1CCOc1ccc(C[C@H](Nc2ccccc2C(=O)c2ccccc2)C(=O)O)cc1 [FARGLITAZAR]	–	–	–	solubility thermodynamic [6]: < 1 µg/mL; solubility thermodynamic [7]: < 1 µg/mL
Cc1ccc[n+]2c1=NC(c1ccccc1)C=2COc1ccc(C[C@H](Nc2ccccc2C(=O)c2ccccc2)C(=O)O)cc1 (stereo partly drawn)	inactive	–	–	–
Cc1sc(N2CCN(C(=O)OC(C)(C)C)CC2)nc1CCOc1ccc(C[C@H](Nc2ccccc2C(=O)c2ccccc2)C(=O)O)cc1	–	> 10000	> 3020	–
CCOc1ccc(COc2ccc(C[C@H](Nc3ccccc3C(=O)c3ccccc3)C(=O)O)cc2)cc1	–	–	–	Log Ki [8]: inactive
Cc1sc(-c2ccccc2)nc1CCOc1ccc(C[C@H](Nc2ccccc2C(=O)c2ccccc2)C(=O)O)cc1	–	1050	126	solubility thermodynamic [6]: 2 µg/mL (≈ 3.55 µM); solubility thermodynamic [7]: < 1 µg/mL
O=C(c1ccccc1)c1ccccc1N[C@@H](Cc1ccc(OCc2cnc3ccccc3c2)cc1)C(=O)O	inactive	–	–	–
Cc1cc(-c2nc(CCOc3ccc(C[C@H](Nc4ccccc4C(=O)c4ccccc4)C(=O)O)cc3)c(C)s2)no1	–	1820	178	–
Cc1ccc(C)c(COc2ccc(C[C@H](Nc3ccccc3C(=O)c3ccccc3)C(=O)O)cc2)c1	–	–	–	Log Ki [8]: inactive
COc1ccccc1C(=O)N1CCC[C@H]1COc1ccc(C[C@H](Nc2ccccc2C(=O)c2ccccc2)C(=O)O)cc1	–	–	–	Ki [2]: 955 nM
Cc1cc(C(C)C)ccc1CCOc1ccc(C[C@H](Nc2ccccc2C(=O)c2ccccc2)C(=O)O)cc1	–	–	–	Log Ki [9]: inactive
COc1ccc(COc2ccc(C[C@H](Nc3ccccc3C(=O)c3ccccc3)C(=O)O)cc2)cc1	–	–	–	Log Ki [8]: inactive
CN(C)C(=O)c1cccc(COc2ccc(C[C@H](Nc3ccccc3C(=O)c3ccccc3)C(=O)O)cc2)n1	–	–	–	Log Ki [8]: inactive
COCn1c(-c2ccccc2)nc(C)c1CCOc1ccc(C[C@H](Nc2ccccc2C(=O)c2ccccc2)C(=O)O)cc1	–	> 10000	> 3020	–
